pIC50: −log10 of the molar value. In brackets after ≈: the same amount, converted by molar mass. Activity calls are given as the source filed them. The rule behind the calls is not given here.
Columns and labels:
Pseudomonas aeruginosa = experiment: Antimicrobial activity against Pseudomonas aeruginosa ATCC 27853 after 24 hrs by broth microdilution method; type: functional, organism-based
How it was run: (§1)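 MIC by broth microdilution per CLSI guidelines. Strains grown on nutrient agar at 37 °C for 24 h. Inoculum prepared in normal saline against a 0.5 McFarland standard, final density 5 × 10^5 cfu/mL. Compounds dissolved in DMSO, then nutrient broth. 2-fold serial dilutions from 128 down to 0.25 μg/mL. Ampicillin column as positive control.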

Escherichia coli = experiment: Antimicrobial activity against Escherichia coli ATCC 35150 after 24 hrs by broth microdilution method
[1] = system: Salmonella enterica subsp. enterica; experiment: Antimicrobial activity against Salmonella enterica ATCC 13311 after 24 hrs by broth microdilution method; type: functional, organism-based; how it was run: as §1
Hepatitis B virus [2] = experiment: Antiviral activity against Hepatitis B virus infected in human HepG2(2.2.15) cells assessed as reduction of HBsAg secretion by enzyme immunoassay; type: functional, organism-based
How it was run: (§2)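 HepG2 2.2.15 cells grown in modified Eagle's medium with 10% FBS, no antibiotics, 37 °C, 5% CO2. Confluent cultures treated at nontoxic concentrations in medium with 2% FBS, renewed every 3 days. Medium collected at day 6; HBsAg and HBeAg measured by enzyme immunoassay. Values relative to 0.1% DMSO control. IFN-alpha as positive control.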

Hepatitis B virus [3] = experiment: Antiviral activity against Hepatitis B virus infected in human HepG2(2.2.15) cells assessed as reduction of HBeAg secretion by enzyme immunoassay; type: functional, organism-based; how it was run: as §2
Listeria monocytogenes = experiment: Antimicrobial activity against Listeria monocytogenes ATCC 7644 after 24 hrs by broth microdilution method; type: functional, organism-based; how it was run: as §1
AGS = experiment: Cytotoxicity against human AGS cells; type: functional, cell-based
Enterococcus faecalis = experiment: Antimicrobial activity against Enterococcus faecalis ATCC 29212 after 24 hrs by broth microdilution method; type: functional, organism-based; how it was run: as §1
Helicobacter pylori = experiment: Antimicrobial activity against Helicobacter pylori ATCC 700392; type: functional
[4] = Cytotoxicity against human HepG2(2.2.15) cells after 3 days by MTS assay; type: functional, cell-based; settings: HepG2 2.2.15, 72 h
How it was run: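 HepG2 2.2.15 cells exposed for 3 days to 2-fold serial dilutions, 1.25–40 μg/mL. Viability read by MTS assay, in triplicate. Expressed as percentage of untreated control. Fluorouracil as positive control.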

Bacillus cereus = experiment: Antimicrobial activity against Bacillus cereus ATCC 9139 after 24 hrs by broth microdilution method; type: functional; settings: ATCC 9139, 24 h; how it was run: as §1
Staphylococcus aureus = experiment: Antimicrobial activity against Staphylococcus aureus ATCC 29213 after 24 hrs by broth microdilution method; type: functional; settings: ATCC 29213, 24 h; how it was run: as §1

SMILES | MIC (Pseudomonas aeruginosa) | MIC (Escherichia coli) | MIC [1] | MIC (Listeria monocytogenes) | MIC (Enterococcus faecalis) | MIC (Bacillus cereus) [µg/mL] | MIC (Staphylococcus aureus) [µg/mL] | inhibition (Hepatitis B virus [2]) | inhibition (Hepatitis B virus [3]) | pIC50 (AGS) | MBC (Helicobacter pylori) [µg/mL] | pIC50 [4]
CC1(C)CC[C@]2(C(=O)O)CC[C@]3(C)C(=C2C1)C=C[C@@H]1[C@@]2(C)CC[C@@H](O)C(C)(C)[C@@H]2CC[C@]13C | inactive | inactive | inactive | inactive | inactive |  |  | inactive | inactive | < 4.30 | 128 (≈ 282 µM) | < 4.30
CC1(C)CC[C@@]23CC[C@]4(C)[C@@](C=C[C@@H]5[C@@]6(C)CC[C@@H](O)C(C)(C)[C@@H]6CC[C@]54C)(OC2=O)[C@@H]3C1 | inactive | inactive | inactive | inactive | inactive |  |  | inactive | inactive | 5.05 | > 128 | < 4.30
CC1(C)CC[C@]2(C(=O)O)CC[C@]3(C)C(=C2C1)C=C[C@@H]1[C@@]2(C)CC[C@@H](O)[C@@](C)(CO)[C@@H]2CC[C@]13C [FATSICARPAIN A] | inactive | inactive | inactive | inactive | inactive | 32 (≈ 68 µM) |  | inactive | inactive | 5.00 | 64 (≈ 136 µM) | 4.72
CC1(C)CC[C@]2(C(=O)O)CC[C@]3(C)C(=C2C1)C=C[C@@H]1[C@@]2(C)CC[C@H](OS(=O)(=O)O)C(C)(C)[C@@H]2CC[C@]13C [FATSICARPAIN B] | inactive | inactive | inactive | inactive | inactive |  |  | inactive | inactive | < 4.30 | 128 (≈ 239 µM) | < 4.30

Further lines, with some results ahead:

MIC (Pseudomonas aeruginosa) | MIC (Escherichia coli) | MIC [1] | MIC (Listeria monocytogenes) | MIC (Enterococcus faecalis) | MIC (Bacillus cereus) [µg/mL] | MIC (Staphylococcus aureus) [µg/mL] | SMILES | inhibition (Hepatitis B virus [2]) | inhibition (Hepatitis B virus [3]) | pIC50 (AGS) | MBC (Helicobacter pylori) [µg/mL] | pIC50 [4]
inactive | inactive | inactive | inactive | inactive | 32 (≈ 68.3 µM) | 64 (≈ 137 µM) | CC1(C)CC[C@]2(C(=O)O)CC[C@]3(C)C(=C2C1)C=C[C@@H]1[C@@]2(C)CC[C@@H](O)[C@@](C)(C=O)[C@@H]2CC[C@]13C [FATSICARPAIN C] | inactive | inactive | < 4.30 | 64 (≈ 137 µM) | 4.78
inactive | inactive | inactive | inactive | inactive | 8 (≈ 17.6 µM) |  | CC1(C)CC[C@]2(C(=O)O)CC[C@]3(C)C(=CC=C4[C@@]5(C)CC[C@@H](O)C(C)(C)[C@@H]5CC[C@]43C)[C@@H]2C1 [FATSICARPAIN D] | inactive | inactive | 4.37 | 64 (≈ 141 µM) | 4.54
inactive | inactive | inactive | inactive | inactive | 64 (≈ 135 µM) |  | CC1(C)C=C2[C@H]3C[C@@H](O)[C@@H]4[C@@]5(C)CC[C@@H](O)C(C)(C)[C@@H]5CC[C@@]4(C)[C@]3(C)CC[C@@]2(C(=O)O)CC1 [FATSICARPAIN E] | inactive | inactive | 4.32 | 128 (≈ 271 µM) | < 4.30
inactive | inactive | inactive | inactive | inactive | 2 (≈ 4.11 µM) |  | CO[C@@H]1C=C2[C@@H]3CC(C)(C)CC[C@]3(C(=O)O)CC[C@@]2(C)[C@]2(C)CC[C@H]3C(C)(C)[C@H](O)CC[C@]3(C)[C@@H]12 [FATSICARPAIN F] | inactive | inactive | < 4.30 | 64 (≈ 131 µM) | 4.62
inactive | inactive | inactive | inactive | inactive |  |  | CC1(C)CC[C@@]23CC[C@]4(C)[C@@](C=C[C@@H]5[C@@]6(C)CC[C@@H](O)[C@@](C)(CO)[C@@H]6CC[C@]54C)(OC2=O)[C@@H]3C1 [FATSICARPAIN G] | inactive | inactive | 4.48 | 64 (≈ 136 µM) | 4.53
